Source: ChEMBL document CHEMBL3997853, “2-Aminopyrimidine Derivatives as New Selective Fibroblast Growth Factor Receptor 4 (FGFR4) Inhibitors” (ACS Med Chem Lett, 2017)

How the values were obtained:
[1] = target: Fibroblast growth factor receptor 2 (Homo sapiens, UniProt P21802); assay: Inhibition of His-tagged cytoplasmic recombinant human FGFR2 (403 to 822 residues) expressed in baculovirus expression system using Tyr 4 peptide as substrate incubated for 1 hr by FRET-based Z'-Lyte assay
[2] = target: Fibroblast growth factor receptor 3 (Homo sapiens, UniProt P22607); assay: Inhibition of His-tagged cytoplasmic recombinant human FGFR3 (399 to 806 residues) expressed in baculovirus expression system using Tyr 4 peptide as substrate incubated for 1 hr by FRET-based Z'-Lyte assay
Chain of Fibroblast growth factor receptor 3 (P22607 whole entry, the tested form may be a part): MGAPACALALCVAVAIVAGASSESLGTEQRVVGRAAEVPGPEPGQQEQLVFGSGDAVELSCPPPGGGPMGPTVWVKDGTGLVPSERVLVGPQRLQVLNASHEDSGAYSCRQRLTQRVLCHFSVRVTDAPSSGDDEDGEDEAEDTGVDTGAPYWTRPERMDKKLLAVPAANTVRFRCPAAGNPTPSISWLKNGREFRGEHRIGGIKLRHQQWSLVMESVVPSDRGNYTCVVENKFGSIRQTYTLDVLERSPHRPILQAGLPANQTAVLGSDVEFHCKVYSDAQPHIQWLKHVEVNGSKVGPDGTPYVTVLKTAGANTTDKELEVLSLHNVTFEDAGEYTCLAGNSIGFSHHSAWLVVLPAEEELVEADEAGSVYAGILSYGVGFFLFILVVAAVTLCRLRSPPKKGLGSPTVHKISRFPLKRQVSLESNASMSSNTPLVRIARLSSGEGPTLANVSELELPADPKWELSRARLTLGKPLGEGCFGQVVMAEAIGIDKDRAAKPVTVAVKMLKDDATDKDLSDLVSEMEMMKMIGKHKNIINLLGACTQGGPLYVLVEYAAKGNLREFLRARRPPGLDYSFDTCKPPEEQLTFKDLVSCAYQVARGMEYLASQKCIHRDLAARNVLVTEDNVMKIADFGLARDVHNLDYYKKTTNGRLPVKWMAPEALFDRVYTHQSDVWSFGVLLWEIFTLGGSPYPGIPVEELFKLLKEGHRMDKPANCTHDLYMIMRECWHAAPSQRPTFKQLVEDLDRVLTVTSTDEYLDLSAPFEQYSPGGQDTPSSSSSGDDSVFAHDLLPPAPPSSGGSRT

MDA-MB-453 [3] = assay: Antiproliferative activity against human MDA-MB-453 cells harboring FGFR4 Y367C mutant after 72 hrs by CCK8 assay; conditions: MDA-MB-453, 72 h
MDA-MB-231 = assay: Antiproliferative activity against human MDA-MB-231 cells expressing low levels of FGFR4 after 72 hrs by CCK8 assay; conditions: MDA-MB-231, 72 h
MCF7 = assay: Antiproliferative activity against human MCF7 cells expressing low levels of FGFR4 after 72 hrs by CCK8 assay; conditions: MCF7, 72 h
[4] = target: Fibroblast growth factor receptor 1 (Homo sapiens, UniProt P11362); assay: Inhibition of His-tagged cytoplasmic recombinant human FGFR1 (308 to 731 residues) expressed in baculovirus expression system using Tyr 4 peptide as substrate incubated for 1 hr by FRET-based Z'-Lyte assay
Chain of Fibroblast growth factor receptor 1 (P11362 whole entry, the tested form may be a part): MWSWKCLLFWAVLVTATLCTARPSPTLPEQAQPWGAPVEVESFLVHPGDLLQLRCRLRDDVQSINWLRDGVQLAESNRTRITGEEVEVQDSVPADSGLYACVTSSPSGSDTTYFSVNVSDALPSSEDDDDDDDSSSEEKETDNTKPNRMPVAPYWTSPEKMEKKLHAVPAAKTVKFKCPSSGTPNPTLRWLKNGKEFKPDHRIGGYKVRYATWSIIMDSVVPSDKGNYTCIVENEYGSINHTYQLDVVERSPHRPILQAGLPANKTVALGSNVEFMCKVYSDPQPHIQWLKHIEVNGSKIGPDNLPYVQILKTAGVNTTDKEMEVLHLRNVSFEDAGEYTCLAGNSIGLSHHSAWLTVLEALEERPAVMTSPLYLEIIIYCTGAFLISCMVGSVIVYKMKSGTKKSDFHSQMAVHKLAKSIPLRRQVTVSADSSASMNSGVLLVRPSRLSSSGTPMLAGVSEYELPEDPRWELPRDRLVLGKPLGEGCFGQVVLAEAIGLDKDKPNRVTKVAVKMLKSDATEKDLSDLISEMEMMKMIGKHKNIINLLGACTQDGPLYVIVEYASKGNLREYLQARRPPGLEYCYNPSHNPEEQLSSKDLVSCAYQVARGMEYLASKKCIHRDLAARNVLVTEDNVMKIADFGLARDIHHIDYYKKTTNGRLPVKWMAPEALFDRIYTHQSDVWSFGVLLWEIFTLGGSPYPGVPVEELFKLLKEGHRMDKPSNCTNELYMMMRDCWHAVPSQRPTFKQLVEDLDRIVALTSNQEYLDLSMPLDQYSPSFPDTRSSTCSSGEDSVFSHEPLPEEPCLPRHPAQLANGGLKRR

[5] = target: T1, Fibroblast growth factor receptor 4 (Homo sapiens, UniProt P22455); assay: Inhibition of His-tagged cytoplasmic recombinant human FGFR4 ([…] residues) expressed in baculovirus expression system using Tyr 4 peptide as substrate incubated for 1 hr by FRET-based Z'-Lyte assay
Target sequence in this assay (P22455 whole entry): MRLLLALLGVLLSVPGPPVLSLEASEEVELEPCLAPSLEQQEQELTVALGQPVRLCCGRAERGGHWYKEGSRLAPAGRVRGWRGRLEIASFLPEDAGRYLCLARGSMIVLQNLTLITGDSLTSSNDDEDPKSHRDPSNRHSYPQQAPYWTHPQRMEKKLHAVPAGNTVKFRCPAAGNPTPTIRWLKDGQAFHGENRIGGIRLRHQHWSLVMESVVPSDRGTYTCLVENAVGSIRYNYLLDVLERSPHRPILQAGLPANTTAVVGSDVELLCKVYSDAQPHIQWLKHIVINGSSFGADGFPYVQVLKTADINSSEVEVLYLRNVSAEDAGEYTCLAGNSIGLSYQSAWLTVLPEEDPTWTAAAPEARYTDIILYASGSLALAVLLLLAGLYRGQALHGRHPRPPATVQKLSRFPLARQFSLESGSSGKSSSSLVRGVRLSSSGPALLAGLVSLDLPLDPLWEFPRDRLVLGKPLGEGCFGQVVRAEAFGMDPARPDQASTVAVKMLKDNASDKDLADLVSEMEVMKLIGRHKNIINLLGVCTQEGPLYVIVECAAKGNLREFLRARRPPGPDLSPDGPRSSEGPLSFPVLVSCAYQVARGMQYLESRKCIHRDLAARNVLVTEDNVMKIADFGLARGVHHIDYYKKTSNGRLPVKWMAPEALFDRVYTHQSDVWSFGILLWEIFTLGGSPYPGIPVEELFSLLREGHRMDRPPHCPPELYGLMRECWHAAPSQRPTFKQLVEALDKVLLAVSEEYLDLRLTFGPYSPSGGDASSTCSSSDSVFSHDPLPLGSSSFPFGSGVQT

MDA-MB-453 [6] = assay: Effect on total ERK1/2 levels in human MDA-MB-453 cells at 3 to 300 nM after 4 hrs by Western blot method; format: ADME, cell-based; conditions: mda-mb-453, 4 h, 0.3 µM
Outline: (§1)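 MDA-MB-453 cells (FGFR4 Y367C) were treated with or without compound for 4 h at the indicated concentrations. Cells were then harvested, and total and phosphorylated FGFR4, FRS2, ERK1/2 and Akt were read by Western blot.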

MDA-MB-453 [7] = assay: Effect on total AKT levels in human MDA-MB-453 cells at 3 to 300 nM after 4 hrs by Western blot method; format: ADME, cell-based; conditions: mda-mb-453, 4 h, 0.3 µM; outline: as §1
MDA-MB-453 [8] = assay: Effect on total FRS2 levels in human MDA-MB-453 cells at 3 to 300 nM after 4 hrs by Western blot method; format: ADME, cell-based; conditions: mda-mb-453, 4 h, 0.3 µM; outline: as §1
[9] = target: T1, Fibroblast growth factor receptor 4; assay: Binding affinity to ATP binding site of human FGFR4 after 1 hr by qPCR method
Outline: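 The Kd for FGFR4 was measured in an active-site-dependent competition binding assay against the ATP-binding site.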
Target sequence in this assay (P22455 whole entry): as above

[10] = target: Calcium/calmodulin-dependent protein kinase type 1D (Homo sapiens) (UniProt Q8IU85); assay: Inhibition of human CAMK1D at 1 uM after 1 hr by KINOMEscan assay relative to control
Chain of Calcium/calmodulin-dependent protein kinase type 1D (Homo sapiens) (Q8IU85 whole entry, looked up): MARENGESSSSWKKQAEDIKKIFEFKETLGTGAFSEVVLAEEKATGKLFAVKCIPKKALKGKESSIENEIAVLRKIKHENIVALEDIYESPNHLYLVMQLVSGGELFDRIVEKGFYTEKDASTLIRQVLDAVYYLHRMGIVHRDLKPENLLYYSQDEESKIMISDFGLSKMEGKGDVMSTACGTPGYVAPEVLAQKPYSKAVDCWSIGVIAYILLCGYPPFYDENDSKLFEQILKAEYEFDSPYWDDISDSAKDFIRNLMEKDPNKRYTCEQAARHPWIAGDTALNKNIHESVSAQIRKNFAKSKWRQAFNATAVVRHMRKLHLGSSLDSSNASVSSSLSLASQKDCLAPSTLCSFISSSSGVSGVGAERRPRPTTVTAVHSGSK
Outline: (§2)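 Kinome-wide competition binding screen across 468 kinases, with compound at 1.0 µM.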

[11] = target: G protein-coupled receptor kinase 4 (Homo sapiens) (UniProt P32298); assay: Inhibition of human GRK4 at 1 uM after 1 hr by KINOMEscan assay relative to control; outline: as §2
Chain of G protein-coupled receptor kinase 4 (Homo sapiens) (P32298 whole entry, looked up): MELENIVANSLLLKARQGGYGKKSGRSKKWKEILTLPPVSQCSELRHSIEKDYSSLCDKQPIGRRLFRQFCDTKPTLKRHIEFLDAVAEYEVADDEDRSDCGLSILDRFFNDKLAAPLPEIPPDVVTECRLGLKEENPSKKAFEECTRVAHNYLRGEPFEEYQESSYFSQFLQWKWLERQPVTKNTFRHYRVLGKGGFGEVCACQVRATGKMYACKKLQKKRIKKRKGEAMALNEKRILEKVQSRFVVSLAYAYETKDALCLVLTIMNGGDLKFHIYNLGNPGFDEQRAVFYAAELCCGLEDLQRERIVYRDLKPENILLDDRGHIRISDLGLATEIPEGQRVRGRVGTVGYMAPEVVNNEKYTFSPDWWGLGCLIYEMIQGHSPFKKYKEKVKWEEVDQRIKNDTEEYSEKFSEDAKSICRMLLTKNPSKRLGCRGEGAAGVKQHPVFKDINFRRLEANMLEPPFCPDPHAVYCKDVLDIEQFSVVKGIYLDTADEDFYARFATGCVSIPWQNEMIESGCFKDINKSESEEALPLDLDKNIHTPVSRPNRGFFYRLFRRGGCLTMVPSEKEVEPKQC

[12] = target: SRSF protein kinase 3 (Homo sapiens) (UniProt Q9UPE1); assay: Inhibition of human SRSF protein kinase 3 at 1 uM after 1 hr by KINOMEscan assay relative to control; outline: as §2
Chain of SRSF protein kinase 3 (Homo sapiens) (Q9UPE1 whole entry): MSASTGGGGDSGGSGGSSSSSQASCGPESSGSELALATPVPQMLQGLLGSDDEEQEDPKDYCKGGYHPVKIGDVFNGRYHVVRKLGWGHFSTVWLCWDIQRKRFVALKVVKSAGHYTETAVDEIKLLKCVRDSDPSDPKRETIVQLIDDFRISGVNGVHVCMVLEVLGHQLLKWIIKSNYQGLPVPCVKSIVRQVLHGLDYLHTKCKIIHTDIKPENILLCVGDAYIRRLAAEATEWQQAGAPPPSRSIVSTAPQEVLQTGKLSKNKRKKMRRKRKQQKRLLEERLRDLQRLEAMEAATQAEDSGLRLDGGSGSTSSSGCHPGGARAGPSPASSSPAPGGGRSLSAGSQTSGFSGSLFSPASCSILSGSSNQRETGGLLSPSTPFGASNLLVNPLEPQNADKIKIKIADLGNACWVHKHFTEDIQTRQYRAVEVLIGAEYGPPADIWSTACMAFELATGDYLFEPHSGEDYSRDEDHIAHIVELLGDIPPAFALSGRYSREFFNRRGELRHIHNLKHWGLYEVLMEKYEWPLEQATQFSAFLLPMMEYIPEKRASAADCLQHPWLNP

MDA-MB-453 [13] = assay: Induction of apoptosis in human MDA-MB-453 cells after 48 hrs by annexin V/[…] staining-based flow cytometric method; format: functional, cell-based
[14] = target: T1, Fibroblast growth factor receptor 4; conditions: 1 uM

Chain of Fibroblast growth factor receptor 2 (P21802 whole entry, the tested form may be a part): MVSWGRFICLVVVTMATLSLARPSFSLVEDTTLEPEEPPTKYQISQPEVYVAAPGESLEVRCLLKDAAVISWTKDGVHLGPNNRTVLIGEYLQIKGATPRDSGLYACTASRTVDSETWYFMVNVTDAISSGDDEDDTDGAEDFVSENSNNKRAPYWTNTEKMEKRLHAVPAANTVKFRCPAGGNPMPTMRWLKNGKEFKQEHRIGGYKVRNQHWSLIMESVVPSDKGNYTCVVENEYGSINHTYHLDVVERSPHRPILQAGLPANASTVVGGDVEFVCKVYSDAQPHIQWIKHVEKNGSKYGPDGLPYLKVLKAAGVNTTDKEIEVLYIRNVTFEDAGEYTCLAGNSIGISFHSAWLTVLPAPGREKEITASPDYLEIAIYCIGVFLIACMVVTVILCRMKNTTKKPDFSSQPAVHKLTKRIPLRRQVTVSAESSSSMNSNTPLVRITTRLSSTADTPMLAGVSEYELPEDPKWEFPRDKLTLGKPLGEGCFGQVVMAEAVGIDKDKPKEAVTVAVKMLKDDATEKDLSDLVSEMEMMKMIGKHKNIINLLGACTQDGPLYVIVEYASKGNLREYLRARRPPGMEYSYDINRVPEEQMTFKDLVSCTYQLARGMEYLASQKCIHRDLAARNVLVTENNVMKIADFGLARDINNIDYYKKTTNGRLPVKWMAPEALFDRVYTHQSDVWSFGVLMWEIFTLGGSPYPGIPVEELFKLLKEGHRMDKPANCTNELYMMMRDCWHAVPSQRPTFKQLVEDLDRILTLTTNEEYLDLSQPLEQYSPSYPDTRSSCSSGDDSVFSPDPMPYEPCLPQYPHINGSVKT

Compound `C=CC(=O)Nc1cccc(OC)c1Nc1ncc(OCc2c(Cl)c(OC)cc(OC)c2Cl)cn1` has an IC50 [1] greater than 10 µM, an IC50 [2] greater than 10 µM and an IC50 (MDA-MB-453 [3]) of 0.21 µM. For the same compound, the IC50 (MDA-MB-231) was 2.14 µM and the IC50 (MCF7) was 1.18 µM.

Work on `C=CC(=O)Nc1cc(F)cc(Cl)c1Nc1ncc(OCc2c(Cl)c(OC)cc(OC)c2Cl)cn1` yielded an IC50 [4] greater than 10 µM, an IC50 [1] greater than 10 µM and an IC50 [2] greater than 10 µM. The IC50 [5] was 0.0026 µM, the Activity (MDA-MB-453 [6]) was “Non-Toxic” and the Activity (MDA-MB-453 [7]) was “Non-Toxic”. The Activity (MDA-MB-453 [8]) was “Non-Toxic”, the Kd [9] was 0.0033 µM and the inhibition [10] was 94.7%. The inhibition [11] was 92.8%, the inhibition [12] was 88% and the IC50 (MDA-MB-453 [3]) was 0.38 µM. The IC50 (MDA-MB-231) was greater than 10 µM, the IC50 (MCF7) was greater than 10 µM and the Activity (MDA-MB-453 [13]) was “Dose-dependent effect”. For the same compound, the inhibition [14] was 99.5%.

`C=CC(=O)Nc1cccc(C)c1Nc1ncc2cc(-c3c(Cl)c(OC)cc(OC)c3Cl)ccc2n1` showed an IC50 [4] of 0.24 µM, an IC50 [2] of 0.244 µM and an IC50 (MDA-MB-453 [3]) of 0.32 µM. For the same compound, the IC50 (MDA-MB-231) was 3.76 µM and the IC50 (MCF7) was 2.34 µM.

Work on `C=CC(=O)Nc1cccc(Cl)c1Nc1ncc(OCc2cccc(OC)c2)cn1` yielded an IC50 [4] greater than 10 µM, an IC50 [1] greater than 10 µM and an IC50 [2] greater than 10 µM.

With `C=CC(=O)Nc1cccc(Cl)c1Nc1ncc(OCc2cc(OC)ccc2Cl)cn1` the IC50 [1] was greater than 10 µM and the IC50 [2] was greater than 10 µM.

With `C=CC(=O)Nc1cccc(Cl)c1Nc1ncc(OCc2c(Cl)ccc(OC)c2Cl)cn1` the IC50 [1] was greater than 10 µM and the IC50 [2] was greater than 10 µM.

Work on `C=CC(=O)Nc1cccc(Cl)c1Nc1ncc(OC(C)c2c(Cl)c(OC)cc(OC)c2Cl)cn1` (stereo not given) yielded an IC50 [1] greater than 10 µM and an IC50 [2] greater than 10 µM.

In the case of `C=CC(=O)Nc1cc(Cl)cc(Cl)c1Nc1ncc(OCc2c(Cl)c(OC)cc(OC)c2Cl)cn1`, the IC50 [1] is reported as greater than 10 µM, the IC50 [2] is reported as greater than 10 µM and the IC50 (MDA-MB-453 [3]) is reported as 0.87 µM. It also gave an IC50 (MDA-MB-231) greater than 10 µM and an IC50 (MCF7) greater than 10 µM.

`C=CC(=O)Nc1cccc(C(F)(F)F)c1Nc1ncc(OCc2c(Cl)c(OC)cc(OC)c2Cl)cn1` was tested, and the IC50 [4] was greater than 10 µM, the IC50 [1] was greater than 10 µM and the IC50 [2] was greater than 10 µM.

With `C=CC(=O)Nc1cc(C(F)(F)F)cc(Cl)c1Nc1ncc(OCc2c(Cl)c(OC)cc(OC)c2Cl)cn1` the IC50 [4] was greater than 10 µM, the IC50 [1] was greater than 10 µM and the IC50 [2] was greater than 10 µM.

For `C=CC(=O)Nc1cccc(OCC)c1Nc1ncc(OCc2c(Cl)c(OC)cc(OC)c2Cl)cn1`, the IC50 [4] was greater than 10 µM, the IC50 [1] was greater than 10 µM and the IC50 [2] was greater than 10 µM.

`C=CC(=O)Nc1cccc(OC(C)C)c1Nc1ncc(OCc2c(Cl)c(OC)cc(OC)c2Cl)cn1` gave an IC50 [4] greater than 10 µM, an IC50 [1] greater than 10 µM and an IC50 [2] greater than 10 µM.

In the case of `C=CC(=O)Nc1cccc(CC)c1Nc1ncc(OCc2c(Cl)c(OC)cc(OC)c2Cl)cn1`, the IC50 [1] is reported as greater than 10 µM and the IC50 [2] is reported as greater than 10 µM.

In the case of `C=CC(=O)Nc1cccc(C)c1Nc1ncc(NCc2c(Cl)c(OC)cc(OC)c2Cl)cn1`, the IC50 [1] is reported as greater than 10 µM and the IC50 [2] is reported as greater than 10 µM.

`C=CC(=O)Nc1cccc(Cl)c1Nc1ncc(OCc2c(Cl)cccc2Cl)cn1` gave an IC50 [4] greater than 10 µM, an IC50 [1] greater than 10 µM and an IC50 [2] greater than 10 µM.

For `C=CC(=O)Nc1cccc(Cl)c1Nc1ncc(OCc2c(Cl)c(OC)cc(OC)c2Cl)cn1`, the IC50 [1] was greater than 10 µM, the IC50 [2] was greater than 10 µM and the IC50 (MDA-MB-453 [3]) was 0.65 µM. The IC50 (MDA-MB-231) was greater than 10 µM and the IC50 (MCF7) was greater than 10 µM.

`C=CC(=O)Nc1cccc(Cl)c1Nc1ncc(OCc2cc(OC)cc(OC)c2)cn1` showed an IC50 [1] greater than 10 µM and an IC50 [2] greater than 10 µM.

Compound `C=CC(=O)Nc1cccc(C)c1Nc1ncc(OCc2c(Cl)c(OC)cc(OC)c2Cl)cn1` has an IC50 (MDA-MB-453 [3]) of 0.22 µM, an IC50 (MDA-MB-231) greater than 10 µM and an IC50 (MCF7) greater than 10 µM.

Work on `C=CC(=O)Nc1cccc(Cl)c1Nc1ncc(OCc2cc(OC)cc(OC)c2Cl)cn1` yielded an IC50 [1] greater than 10 µM and an IC50 [2] greater than 10 µM.

Work on `C=CC(=O)Nc1ccc(C)cc1Nc1ncc(OCc2c(Cl)c(OC)cc(OC)c2Cl)cn1` yielded an IC50 [1] greater than 10 µM and an IC50 [2] greater than 10 µM.

With `C=CC(=O)Nc1cccc(Cl)c1Nc1ncc(OCc2cccc(OC)c2Cl)cn1` the IC50 [1] was greater than 10 µM and the IC50 [2] was greater than 10 µM.

`C=CC(=O)Nc1cc(C)ccc1Nc1ncc(OCc2c(Cl)c(OC)cc(OC)c2Cl)cn1` was tested, and the IC50 [1] was greater than 10 µM and the IC50 [2] was greater than 10 µM.

Work on `C=CC(=O)Nc1cccc(F)c1Nc1ncc(OCc2c(Cl)c(OC)cc(OC)c2Cl)cn1` yielded an IC50 [1] of 0.397 µM and an IC50 [2] of 4.3 µM.

Work on `C=CC(=O)Nc1ccccc1Nc1ncc(OCc2c(Cl)c(OC)cc(OC)c2Cl)cn1` yielded an IC50 [1] of 0.312 µM and an IC50 [2] of 1.2 µM.

Compound `C=CC(=O)Nc1c(C)cccc1Nc1ncc(OCc2c(Cl)c(OC)cc(OC)c2Cl)cn1` has an IC50 [1] greater than 10 µM, an IC50 [2] greater than 10 µM and an IC50 [5] greater than 10 µM.

`CCC(=O)Nc1cccc(Cl)c1Nc1ncc(OCc2c(Cl)c(OC)cc(OC)c2Cl)cn1` was tested, and the IC50 [1] was greater than 10 µM, the IC50 [2] was greater than 10 µM and the IC50 [5] was greater than 10 µM.

`C=CC(=O)Nc1cccc(Cl)c1Nc1ncc(OCc2ccccc2Cl)cn1` was tested, and the IC50 [4] was greater than 10 µM, the IC50 [1] was greater than 10 µM and the IC50 [2] was greater than 10 µM.
